Measured values reported in ChEMBL document CHEMBL5724801, “EUbOPEN Chemogenomics Library - Multiplex” (2024).
Several values for one entry are separate records, joined by “and”; a condition that tells them apart may be missing. Equal values may be shown once.

How the values were obtained:
Assay type in all cases: toxicity, cell-based
HEK-293T = experiment: Multiplex assay against HEK293T; conditions: human
How it was run: (§1)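 Four dyes were applied at seeding to live cells: Hoechst33342, BioTracker Green Microtubule Cytoskeleton Dye, MitoTracker Red and Annexin V Alexa Fluor 680. Imaging after compound addition used a CQ1 microscope at 37°C and 5% CO2. CellPathfinder machine-learning gating then sorted cells into Hoechst high-intensity objects or normal cells, normal cells into healthy, pyknosed or fragmented nuclei, and pyknosed cells into mitotic or apoptotic, with tubulin, mitochondrial-mass and membrane-permeability phenotypes given as per cents of healthy-nucleus cells.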

Fibroblast = experiment: Multiplex assay against human fibroblast; how it was run: as §1
U2OS = experiment: Multiplex assay against U2OS; conditions: human; how it was run: as §1
[1] = 12 h, 1 µM, compound concentration 1 uM
[2] = 12 h, 10 µM, compound concentration 10 uM
[3] = 24 h, 1 µM, compound concentration 1 uM
[4] = 24 h, 10 µM, compound concentration 10 uM
[5] = 48 h, 1 µM, compound concentration 1 uM
[6] = 48 h, 10 µM, compound concentration 10 uM

Question: What does the source list for `Cc1cc(O)c(-c2ccc([C@@H](C)CN(C)C)cc2)c2c1[nH]c(=O)c1sccc12`?
Answer: Population Membrane Permeable-Phenotype (%) (HEK-293T; [1]): 0% and 1% and 7.14%; Population Mitotic Cells (%) (HEK-293T; [1]): 88.89% [middle of 4 runs]; Population Normal (%) (HEK-293T; [1]): 72% and 71% and 100%; Population Tubulin-Different-Phenotype (%) (HEK-293T; [1]): 74% [middle of 4 runs]; Total Cell Count (HEK-293T; [1]): 209 and 207 and 208 and 140; Population Fragmented Nuclei (%) (HEK-293T; [2]): 6% and 7% and 2.23% and 0.71%; Population Membrane Permeable-Phenotype (%) (HEK-293T; [2]): 0% and 2.04% and 9.09%; Population Mitotic Cells (%) (HEK-293T; [2]): 62.79% [middle of 4 runs]; Population Normal (%) (HEK-293T; [2]): 58% and 71% and 100%; Population Pyknosed Nuclei (%) (HEK-293T; [2]): 75.89% [middle of 4 runs]; Population Tubulin-Different-Phenotype (%) (HEK-293T; [2]): 60% and 72% and 75.51% and 63.64%; Total Cell Count (HEK-293T; [2]): 268 and 195 and 224 and 141; Population Apoptotic (%) (HEK-293T; [3]): 65% and 68% and 44.06% and 39.32%; Population Fragmented Nuclei (%) (HEK-293T; [3]): 9% and 2.63% and 2.94%; Population Hoechst High Intensity Objects (%) (HEK-293T; [3]): 21% and 1.72% and 0%; Population Membrane Permeable-Phenotype (%) (HEK-293T; [3]): 0% and 6.67%; Population Mitochondria Different-Phenotype (%) (HEK-293T; [3]): 89% [middle of 4 runs]; Population Mitotic Cells (%) (HEK-293T; [3]): 34% and 31% and 55.94% and 60.68%; Population Normal (%) (HEK-293T; [3]): 78% and 98.28% and 100%; Population Tubulin-Different-Phenotype (%) (HEK-293T; [3]): 67% [middle of 4 runs]; Total Cell Count (HEK-293T; [3]): 230 and 205 and 232 and 136; Population Apoptotic (%) (HEK-293T; [4]): 73% and 85% and 61.29% and 65.71%; Population Fragmented Nuclei (%) (HEK-293T; [4]): 8% and 7% and 0.96% and 1.33%; Population Membrane Permeable-Phenotype (%) (HEK-293T; [4]): 1.92% [middle of 4 runs]; Population Mitochondria Different-Phenotype (%) (HEK-293T; [4]): 92% [middle of 4 runs]; Population Mitotic Cells (%) (HEK-293T; [4]): 34.29% [middle of 4 runs]; Population Normal (%) (HEK-293T; [4]): 63% and 74% and 99.52% and 100%; Population Tubulin-Different-Phenotype (%) (HEK-293T; [4]): 70% and 80% and 96.15% and 62.5%; Total Cell Count (HEK-293T; [4]): 290 and 203 and 210 and 150; Population Apoptotic (%) (HEK-293T; [5]): 86% and 69% and 73.55% and 70.43%; Population Hoechst High Intensity Objects (%) (HEK-293T; [5]): 24% [middle of 4 runs]; Population Membrane Permeable-Phenotype (%) (HEK-293T; [5]): 0%; Population Mitochondria Different-Phenotype (%) (HEK-293T; [5]): 90% and 96% and 92% and 88.89%; Population Mitotic Cells (%) (HEK-293T; [5]): 29.57% [middle of 4 runs]; Population Normal (%) (HEK-293T; [5]): 75% and 74% and 99.03% and 100%; Population Tubulin-Different-Phenotype (%) (HEK-293T; [5]): 76% and 70% and 42.67% and 77.78%; Total Cell Count (HEK-293T; [5]): 249 and 212 and 206 and 135; Population Apoptotic (%) (HEK-293T; [6]): 86% and 87% and 92.81% and 91.73%; Population Fragmented Nuclei (%) (HEK-293T; [6]): 13% [middle of 4 runs]; Population Membrane Permeable-Phenotype (%) (HEK-293T; [6]): 1% and 0% and 1.56%; Population Mitochondria Different-Phenotype (%) (HEK-293T; [6]): 92% and 100% and 87.5%; Population Mitotic Cells (%) (HEK-293T; [6]): 13% and 12% and 7.19% and 8.27%; Population Normal (%) (HEK-293T; [6]): 59% and 65% and 99.52% and 100%; Population Tubulin-Different-Phenotype (%) (HEK-293T; [6]): 54% and 73% and 90.62% and 87.5%; Total Cell Count (HEK-293T; [6]): 223 [middle of 4 runs]; Population Healthy Nuclei (%) (Fibroblast; [1]): 67% and 56% and 55.08% and 75.51%; Population Hoechst High Intensity Objects (%) (Fibroblast; [1]): 7% and 2% and 0%; Population Membrane Permeable-Phenotype (%) (Fibroblast; [1]): 1% and 4% and 5.83% and 9.91%; Population Mitochondria Different-Phenotype (%) (Fibroblast; [1]): 17% and 12% and 18.45% and 20.72%; Population Mitotic Cells (%) (Fibroblast; [1]): 72.41% [middle of 4 runs]; Population Normal (%) (Fibroblast; [1]): 92% and 97% and 100%; Population Pyknosed Nuclei (%) (Fibroblast; [1]): 20% and 21% and 33.16% and 19.73%; Population Tubulin-Different-Phenotype (%) (Fibroblast; [1]): 44% and 52% and 26.21% and 40.54%; Total Cell Count (Fibroblast; [1]): 145 and 115 and 187 and 147; Population Apoptotic (%) (Fibroblast; [2]): 69% [middle of 4 runs]; Population Healthy Nuclei (%) (Fibroblast; [2]): 63% and 55% and 58.38% and 64.17%; Population Hoechst High Intensity Objects (%) (Fibroblast; [2]): 6% and 5% and 0%; Population Membrane Permeable-Phenotype (%) (Fibroblast; [2]): 8.7% [middle of 4 runs]; Population Mitochondria Different-Phenotype (%) (Fibroblast; [2]): 40% [middle of 4 runs]; Population Mitotic Cells (%) (Fibroblast; [2]): 30% and 75.86% and 55.84%; Population Normal (%) (Fibroblast; [2]): 93% and 94% and 100%; Population Pyknosed Nuclei (%) (Fibroblast; [2]): 29.44% [middle of 4 runs]; Population Tubulin-Different-Phenotype (%) (Fibroblast; [2]): 90% and 80% and 81.74% and 85.06%; Total Cell Count (Fibroblast; [2]): 146 and 137 and 197 and 240; Population Healthy Nuclei (%) (Fibroblast; [3]): 66% and 54% and 64.88% and 75%; Population Hoechst High Intensity Objects (%) (Fibroblast; [3]): 7% and 9% and 0%; Population Membrane Permeable-Phenotype (%) (Fibroblast; [3]): 0% and 1% and 5.5% and 9.26%; Population Mitochondria Different-Phenotype (%) (Fibroblast; [3]): 21.1% [middle of 4 runs]; Population Mitotic Cells (%) (Fibroblast; [3]): 54% and 47% and 85.37% and 84.62%; Population Normal (%) (Fibroblast; [3]): 92% and 90% and 100%; Population Pyknosed Nuclei (%) (Fibroblast; [3]): 21% and 16% and 24.4% and 18.06%; Population Tubulin-Different-Phenotype (%) (Fibroblast; [3]): 73% and 56% and 47.71% and 50.93%; Total Cell Count (Fibroblast; [3]): 119 and 111 and 168 and 144; Population Apoptotic (%) (Fibroblast; [4]): 57% [middle of 4 runs]; Population Healthy Nuclei (%) (Fibroblast; [4]): 65% and 51% and 52.84% and 54.55%; Population Hoechst High Intensity Objects (%) (Fibroblast; [4]): 3% and 8% and 0%; Population Membrane Permeable-Phenotype (%) (Fibroblast; [4]): 0% and 3% and 6.45% and 8.77%; Population Mitochondria Different-Phenotype (%) (Fibroblast; [4]): 42% and 34% and 53.76% and 42.11%; Population Mitotic Cells (%) (Fibroblast; [4]): 43.68% [middle of 4 runs]; Population Normal (%) (Fibroblast; [4]): 96% and 91% and 100%; Population Pyknosed Nuclei (%) (Fibroblast; [4]): 34.66% [middle of 4 runs]; Population Tubulin-Different-Phenotype (%) (Fibroblast; [4]): 87% and 81% and 80.65% and 92.11%; Total Cell Count (Fibroblast; [4]): 122 and 124 and 176 and 209; Population Apoptotic (%) (Fibroblast; [5]): 57% [middle of 4 runs]; Population Healthy Nuclei (%) (Fibroblast; [5]): 55% and 48% and 49.14% and 75.38%; Population Hoechst High Intensity Objects (%) (Fibroblast; [5]): 7% and 9% and 0%; Population Mitochondria Different-Phenotype (%) (Fibroblast; [5]): 20% [middle of 4 runs]; Population Mitotic Cells (%) (Fibroblast; [5]): 52% [middle of 4 runs]; Population Normal (%) (Fibroblast; [5]): 92% and 90% and 100%; Population Pyknosed Nuclei (%) (Fibroblast; [5]): 24% and 20% and 28.57% and 19.23%; Population Tubulin-Different-Phenotype (%) (Fibroblast; [5]): 70% and 62% and 43.02% and 59.18%; Total Cell Count (Fibroblast; [5]): 118 and 103 and 175 and 130; Population Apoptotic (%) (Fibroblast; [6]): 70% and 71% and 49.33% and 79.12%; Population Healthy Nuclei (%) (Fibroblast; [6]): 53% and 43% and 45.16% and 48.13%; Population Hoechst High Intensity Objects (%) (Fibroblast; [6]): 10% and 7% and 0%; Population Membrane Permeable-Phenotype (%) (Fibroblast; [6]): 0% and 8.33% and 20%; Population Mitochondria Different-Phenotype (%) (Fibroblast; [6]): 53% and 30% and 44.05%; Population Mitotic Cells (%) (Fibroblast; [6]): 29% [middle of 4 runs]; Population Normal (%) (Fibroblast; [6]): 89% and 92% and 100%; Population Tubulin-Different-Phenotype (%) (Fibroblast; [6]): 89% and 85% and 58.33% and 77.78%; Total Cell Count (Fibroblast; [6]): 117 and 136 and 186 and 187; Population Apoptotic (%) (U2OS; [1]): 70% [middle of 4 runs]; Population Healthy Nuclei (%) (U2OS; [1]): 48% and 63% and 56.09% and 62.5%; Population Hoechst High Intensity Objects (%) (U2OS; [1]): 4% and 2% and 0.32% and 0%; Population Normal (%) (U2OS; [1]): 95% and 97% and 99.68% and 100%; Population Tubulin-Different-Phenotype (%) (U2OS; [1]): 12% and 14% and 4% and 6.67%; Population Apoptotic (%) (U2OS; [2]): 64% and 69% and 40.85% and 42.19%; Population Healthy Nuclei (%) (U2OS; [2]): 50% and 56% and 56.98% and 52.11%; Population Hoechst High Intensity Objects (%) (U2OS; [2]): 4% and 8% and 0%; Population Mitotic Cells (%) (U2OS; [2]): 35% and 30% and 59.15% and 57.81%; Population Normal (%) (U2OS; [2]): 95% and 91% and 100%; Population Pyknosed Nuclei (%) (U2OS; [2]): 41.28% [middle of 4 runs]; Population Tubulin-Different-Phenotype (%) (U2OS; [2]): 72% and 45% and 70.41% and 64.86%; Population Apoptotic (%) (U2OS; [3]): 92% [middle of 4 runs]; Population Healthy Nuclei (%) (U2OS; [3]): 34% [middle of 4 runs]; Population Hoechst High Intensity Objects (%) (U2OS; [3]): 8% and 6% and 0.34% and 0%; Population Normal (%) (U2OS; [3]): 91% and 93% and 99.66% and 100%; Population Tubulin-Different-Phenotype (%) (U2OS; [3]): 19% and 12% and 11.11% and 17.07%; Population Apoptotic (%) (U2OS; [4]): 81% and 82% and 58.37% and 68.63%; Population Healthy Nuclei (%) (U2OS; [4]): 31% [middle of 4 runs]; Population Hoechst High Intensity Objects (%) (U2OS; [4]): 9% [middle of 4 runs]; Population Membrane Permeable-Phenotype (%) (U2OS; [4]): 16% [middle of 4 runs]; Population Mitochondria Different-Phenotype (%) (U2OS; [4]): 70% [middle of 4 runs]; Population Mitotic Cells (%) (U2OS; [4]): 31.37% [middle of 4 runs]; Population Normal (%) (U2OS; [4]): 90% and 87% and 99.35% and 100%; Population Pyknosed Nuclei (%) (U2OS; [4]): 67.86% [middle of 4 runs]; Population Tubulin-Different-Phenotype (%) (U2OS; [4]): 64.47% [middle of 4 runs]; Total Cell Count (U2OS; [4]): 210 [middle of 4 runs]; Population Apoptotic (%) (U2OS; [5]): 96% and 100% and 72.95% and 83.47%; Population Healthy Nuclei (%) (U2OS; [5]): 18% [middle of 4 runs]; Population Normal (%) (U2OS; [5]): 82% and 84% and 99.63% and 98.84%; Population Tubulin-Different-Phenotype (%) (U2OS; [5]): 25% and 50% and 28.57%; Total Cell Count (U2OS; [5]): 250 [middle of 4 runs]; Population Apoptotic (%) (U2OS; [6]): 96% and 100% and 80.93% and 86.67%; Population Healthy Nuclei (%) (U2OS; [6]): 17% and 13% and 14.23% and 9.84%; Population Mitochondria Different-Phenotype (%) (U2OS; [6]): 45% and 50% and 33.33%; Population Mitotic Cells (%) (U2OS; [6]): 13.33% [middle of 4 runs]; Population Normal (%) (U2OS; [6]): 79% and 84% and 98.92% and 99.19%; Population Pyknosed Nuclei (%) (U2OS; [6]): 31% and 78.47% and 86.07%; Population Tubulin-Different-Phenotype (%) (U2OS; [6]): 64% [middle of 4 runs]; Total Cell Count (U2OS; [6]): 220 [middle of 4 runs]
